Measured values published in ChEMBL document CHEMBL4138271, “Crystal Structures and Human Leukemia Cell Apoptosis Inducible Activities of Parthenolide Analogues Isolated from Piptocoma rufescens” (J Nat Prod, 2018).
Activity calls are given as the source filed them. The rule behind the calls is not given here.

Assays:
[1] = system: MOLM-13; test: Cytotoxicity against human MOLM13 cells after 72 hrs by MTS assay; type: functional, cell-based; settings: MOLM-13, 72 h
[2] = system: EOL1; test: Cytotoxicity against human EOL-1 cells after 72 hrs by MTS assay; type: functional, cell-based; settings: EOL1, 72 h
[3] = system: HT-29; test: Cytotoxicity against human HT-29 cells after 72 hrs by MTS assay; type: functional, cell-based; settings: HT-29, 72 h
[4] = system: MOLM-13; test: Synergistic antileukemic activity against human MOLM13 cells assessed as concentration required for <= 75% cell survival after 72 hrs in presence of midostaurin by CellTiter 96 AQueous One solution cell proliferation assay; type: functional
[5] = system: EOL1; test: Synergistic antileukemic activity against human EOL-1 cells assessed as concentration required for <= 75% cell survival after 72 hrs in presence of midostaurin by CellTiter 96 AQueous One solution cell proliferation assay; type: functional
[6] = system: MOLM-13; test: Induction of apoptosis in human MOLM13 cells assessed as live cells at 0.26 uM after 24 hrs by Annexin-V FITC/7-AAD staining based flow cytometric method (reference value: 86.8%); type: functional
[7] = system: MOLM-13; test: Induction of apoptosis in human MOLM13 cells assessed as early apoptotic cells at 0.26 uM after 24 hrs by Annexin-V FITC/7-AAD staining based flow cytometric method (reference value: 11.8%); type: functional
[8] = system: MOLM-13; test: Induction of apoptosis in human MOLM13 cells assessed as late apoptotic cells at 0.26 uM after 24 hrs by Annexin-V FITC/7-AAD staining based flow cytometric method (reference value: 1.43%); type: functional
[9] = system: MOLM-13; test: Induction of apoptosis in human MOLM13 cells assessed as necrotic cells at 0.26 uM after 24 hrs by Annexin-V FITC/7-AAD staining based flow cytometric method (reference value: 0%); type: functional
[10] = system: MOLM-13; test: Induction of apoptosis in human MOLM13 cells assessed as live cells at 0.59 uM after 24 hrs by Annexin-V FITC/7-AAD staining based flow cytometric method (reference value: 86.8%); type: functional
[11] = system: MOLM-13; test: Induction of apoptosis in human MOLM13 cells assessed as early apoptotic cells at 0.59 uM after 24 hrs by Annexin-V FITC/7-AAD staining based flow cytometric method (reference value: 11.8%); type: functional
[12] = system: MOLM-13; test: Induction of apoptosis in human MOLM13 cells assessed as late apoptotic cells at 0.59 uM after 24 hrs by Annexin-V FITC/7-AAD staining based flow cytometric method (reference value: 1.43%); type: functional
[13] = system: MOLM-13; test: Induction of apoptosis in human MOLM13 cells assessed as necrotic cells at 0.59 uM after 24 hrs by Annexin-V FITC/7-AAD staining based flow cytometric method (reference value: 0%); type: functional
[14] = system: MOLM-13; test: Induction of apoptosis in human MOLM13 cells assessed as live cells at 1.8 uM after 24 hrs by Annexin-V FITC/7-AAD staining based flow cytometric method (reference value: 86.8%); type: functional
[15] = system: MOLM-13; test: Induction of apoptosis in human MOLM13 cells assessed as early apoptotic cells at 1.8 uM after 24 hrs by Annexin-V FITC/7-AAD staining based flow cytometric method (reference value: 11.8%); type: functional
[16] = system: MOLM-13; test: Induction of apoptosis in human MOLM13 cells assessed as late apoptotic cells at 1.8 uM after 24 hrs by Annexin-V FITC/7-AAD staining based flow cytometric method (reference value: 1.43%); type: functional
[17] = system: MOLM-13; test: Induction of apoptosis in human MOLM13 cells assessed as necrotic cells at 1.8 uM after 24 hrs by Annexin-V FITC/7-AAD staining based flow cytometric method (reference value: 0%); type: functional
[18] = system: EOL1; test: Induction of apoptosis in human EOL-1 cells assessed as live cells at 0.26 uM after 24 hrs by Annexin-V FITC/7-AAD staining based flow cytometric method (reference value: 97.5%); type: functional
[19] = system: EOL1; test: Induction of apoptosis in human EOL-1 cells assessed as early apoptotic cells at 0.26 uM after 24 hrs by Annexin-V FITC/7-AAD staining based flow cytometric method (reference value: 1.94%); type: functional
[20] = system: EOL1; test: Induction of apoptosis in human EOL-1 cells assessed as late apoptotic cells at 0.26 uM after 24 hrs by Annexin-V FITC/7-AAD staining based flow cytometric method (reference value: 0.535%); type: functional
[21] = system: EOL1; test: Induction of apoptosis in human EOL-1 cells assessed as necrotic cells at 0.26 uM after 24 hrs by Annexin-V FITC/7-AAD staining based flow cytometric method (reference value: 0.032%); type: functional
[22] = system: EOL1; test: Induction of apoptosis in human EOL-1 cells assessed as live cells at 0.59 uM after 24 hrs by Annexin-V FITC/7-AAD staining based flow cytometric method (reference value: 97.5%); type: functional
[23] = system: EOL1; test: Induction of apoptosis in human EOL-1 cells assessed as early apoptotic cells at 0.59 uM after 24 hrs by Annexin-V FITC/7-AAD staining based flow cytometric method (reference value: 1.94%); type: functional
[24] = system: EOL1; test: Induction of apoptosis in human EOL-1 cells assessed as late apoptotic cells at 0.59 uM after 24 hrs by Annexin-V FITC/7-AAD staining based flow cytometric method (reference value: 0.535%); type: functional
[25] = system: EOL1; test: Induction of apoptosis in human EOL-1 cells assessed as necrotic cells at 0.59 uM after 24 hrs by Annexin-V FITC/7-AAD staining based flow cytometric method (reference value: 0.032%); type: functional
[26] = system: EOL1; test: Induction of apoptosis in human EOL-1 cells assessed as live cells at 1.8 uM after 24 hrs by Annexin-V FITC/7-AAD staining based flow cytometric method (reference value: 97.5%); type: functional
[27] = system: EOL1; test: Induction of apoptosis in human EOL-1 cells assessed as early apoptotic cells at 1.8 uM after 24 hrs by Annexin-V FITC/7-AAD staining based flow cytometric method (reference value: 1.94%); type: functional
[28] = system: EOL1; test: Induction of apoptosis in human EOL-1 cells assessed as late apoptotic cells at 1.8 uM after 24 hrs by Annexin-V FITC/7-AAD staining based flow cytometric method (reference value: 0.535%); type: functional
[29] = system: EOL1; test: Induction of apoptosis in human EOL-1 cells assessed as necrotic cells at 1.8 uM after 24 hrs by Annexin-V FITC/7-AAD staining based flow cytometric method (reference value: 0.032%); type: functional
[30] = system: MOLM-13; test: Induction of apoptosis in human MOLM13 cells assessed as caspase-3 activation at 10 uM after 72 hrs by immunoblotting analysis; type: functional, cell-based
How it was run: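 MOLM-13 cells treated 72 h with test compounds at 10 μM or PKC412 at 10 nM. Cells washed in ice-cold PBS, lysed at 10^8 cells/mL in NP-40 hypertonic buffer (pH 7.5) with protease/phosphatase inhibitors, then run on SDS-PAGE and PVDF. Blots probed 12 h with rabbit monoclonal cleaved caspase-3 (Asp175), β-actin as loading control. Representative of three independent experiments.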

[31] = system: EOL1; test: Induction of apoptosis in human EOL-1 cells assessed as caspase-3 activation at 10 uM after 72 hrs by immunoblotting analysis; type: functional, cell-based
How it was run: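 EOL-1 cells (RPMI 1640, 10% FBS, 37 °C, 5% CO2) exposed 72 h; compounds at 10 μM, PKC412 at 10 nM. Harvested, PBS-washed, lysed in hypertonic NP-40 buffer with protease/phosphatase inhibitors; SDS-PAGE, PVDF transfer, rabbit monoclonal cleaved caspase-3 (Asp175) antibody 12 h, secondary 1 h, chemiluminescent detection; β-actin loading control. Representative blots of three independent experiments.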

[32] = biological target: Transcription factor p65 (Homo sapiens) (UniProt Q04206); test: Inhibition of NFkappaB p65 in human MOLM13 cells at 10 uM after 72 hrs by immunoblotting method; type: cell-based
Sequence of Transcription factor p65 (Homo sapiens) (Q04206 whole entry): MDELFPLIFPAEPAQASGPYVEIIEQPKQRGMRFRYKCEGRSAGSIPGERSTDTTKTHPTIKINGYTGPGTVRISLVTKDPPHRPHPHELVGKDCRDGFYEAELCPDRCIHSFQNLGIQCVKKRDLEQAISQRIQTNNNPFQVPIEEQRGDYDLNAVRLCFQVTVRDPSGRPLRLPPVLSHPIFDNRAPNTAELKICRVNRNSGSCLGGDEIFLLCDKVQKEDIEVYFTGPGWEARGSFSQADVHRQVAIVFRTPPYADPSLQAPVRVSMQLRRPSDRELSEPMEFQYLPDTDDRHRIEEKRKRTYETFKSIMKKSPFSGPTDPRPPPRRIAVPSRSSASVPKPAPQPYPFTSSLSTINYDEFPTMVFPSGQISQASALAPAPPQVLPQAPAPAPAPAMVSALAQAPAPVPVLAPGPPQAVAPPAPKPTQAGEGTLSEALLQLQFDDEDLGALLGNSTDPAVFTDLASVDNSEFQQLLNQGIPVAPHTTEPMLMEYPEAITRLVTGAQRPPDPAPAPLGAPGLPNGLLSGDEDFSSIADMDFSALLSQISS
How it was run: (§1)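 MOLM-13 or EOL-1 cells treated 72 h at 10 μM. Cells washed in ice-cold PBS and lysed in hypertonic NP-40 buffer (10 mM HEPES pH 7.5, 0.5 M NaCl) with protease/phosphatase inhibitors. Protein measured by BCA; SDS-PAGE onto PVDF. Probed 12 h with rabbit monoclonal NF-κB-p65 antibody, goat β-actin as loading control, then chemiluminescence. Blots representative of three independent experiments.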

[33] = biological target: Transcription factor p65 (Homo sapiens) (UniProt Q04206); test: Inhibition of NFkappaB p65 in human EOL-1 cells at 10 uM after 72 hrs by immunoblotting method; type: cell-based; how it was run: as §1

**Q.** For `C=C(C)C(=O)O[C@H]1C[C@@]2(C)OC(=CC2=O)/C(C)=C\[C@H]2OC(=O)C(=C)[C@H]12`, which IC50 [1] is on record?
**A.** 1100 nM

**Q.** And the IC50 [2]?
**A.** 1000 nM

**Q.** What about the IC50 [3] of the same compound?
**A.** 260 nM

**Q.** What about the Activity [4] of the same compound?
**A.** 0.44 µM

**Q.** What about the Activity [5] of the same compound?
**A.** 0.59 µM

**Q.** What about the Activity [6] of the same compound?
**A.** 92.3%

**Q.** And the Activity [7]?
**A.** 6.62%

**Q.** What about the Activity [8] of the same compound?
**A.** 0.097%

**Q.** And the Activity [9]?
**A.** 0.08%

**Q.** And the Activity [10]?
**A.** 86.5%

**Q.** And the Activity [11]?
**A.** 10.9%

**Q.** What about the Activity [12] of the same compound?
**A.** 2.42%

**Q.** And the Activity [13]?
**A.** 0.214%

**Q.** What about the Activity [14] of the same compound?
**A.** 1.66%

**Q.** And the Activity [15]?
**A.** 1.25%

**Q.** And the Activity [16]?
**A.** 87.1%

**Q.** What about the Activity [17] of the same compound?
**A.** 9.96%

**Q.** What about the Activity [18] of the same compound?
**A.** 97.5%

**Q.** What about the Activity [19] of the same compound?
**A.** 1.9%

**Q.** What about the Activity [20] of the same compound?
**A.** 0.568%

**Q.** What about the Activity [21] of the same compound?
**A.** 0.032%

**Q.** And the Activity [22]?
**A.** 92.6%

**Q.** What about the Activity [23] of the same compound?
**A.** 2.66%

**Q.** What about the Activity [24] of the same compound?
**A.** 4.42%

**Q.** And the Activity [25]?
**A.** 0.301%

**Q.** What about the Activity [26] of the same compound?
**A.** 25.9%

**Q.** What about the Activity [27] of the same compound?
**A.** 0.24%

**Q.** What about the Activity [28] of the same compound?
**A.** 69.1%

**Q.** And the Activity [29]?
**A.** 4.7%

**Q.** What about the Activity [30] of the same compound?
**A.** Active

**Q.** And the Activity [31]?
**A.** Active

**Q.** And the inhibition [32]?
**A.** Active

**Q.** What about the inhibition [33] of the same compound?
**A.** Active
